From PMC8374356 (Biochemistry and Biophysics Reports, 2021) come the findings set out here.

What all share (assay type): cell-based, mouse
Data set [1] deals with AIF. Briefly: AIF nuclear translocation by immunocytochemistry. To be noted: HT22 cells, 2 mM glutamate alone for up to 18 h.
For data set [2], the system named is HT22 cells. Description: Cell morphology by phase contrast microscopy. To be noted: 50 μM peptide or 2 mM glutamate (positive control), 24 h.
Data set [3] relates to HT22 cells. Description: TUNEL assay of glutamate-induced oxytosis. Conditions: 2 mM glutamate alone for 18 h, normalized by nuclei count.
The test system of data set [4] is HT22 cells. Briefly: Immunofluorescent staining of ssDNA. To be noted: 2 mM glutamate alone for 18 h. A digest of the protocol:
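HT22 cells on cover glass (5 × 10⁴ cells/well, 24 h) exposed to 2 mM L-glutamate in fresh medium for 18 h. Fixed in 4% paraformaldehyde (pH 7.4, 4 °C, 30 min), acetone-permeabilised, goat-serum blocked. Rabbit anti-ssDNA (1:200, 4 °C overnight), Alexa 594 secondary with DAPI. Confocal imaging; ssDNA-positive cells counted over total nuclei. At least three repeats, mean ± SD, ANOVA/Tukey-Kramer.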

In the case of `N[C@@H](CCC(=O)O)C(=O)O` [glutamate, L-glutamate], the AIF localization result in data set [1] is “induced diffuse localization of AIF in both cytoplasm and nucleus”. In addition, the cell morphology entry in data set [2] was “induced cell detachment and shrinkage”. For the same molecule, in data set [3], the TUNEL-positive cells entry is “up to 73%”. This molecule also yielded a ssDNA-positive cells in data set [4] of 40%.
